Data: ChEMBL document CHEMBL4118114 (Bioorg Med Chem, 2018)
pEC50, pIC50, pKi: −log10 of the molar value. Starred links: 1 amine or outer side, 2 acyl side, 3 side chain; linkers in the order of their positions; H or OH if unused. Positions of bridges follow the written chain, without caps; N, C: chain ends. Non-standard residues stand in square brackets, D forms with d. Residues, ends and D or L forms follow the SMILES beside them. oXylylene = c1ccc(C[*:2])c(C[*:1])c1; X1 = O=C(CCC[*:2])[*:1]; Mpa = O=C(O)CCS

What was measured:
[1] = target: T1, Oxytocin receptor (Homo sapiens) (UniProt P30559); experiment: (§1) Agonist activity at human mammary gland oxytocin receptor expressed in CHO cells assessed as increase in intracellular calcium flux measured for 5 mins by Fluo-4-AM dye based FLIPR assay; type: functional, cell-based
T1 sequence (whole entry): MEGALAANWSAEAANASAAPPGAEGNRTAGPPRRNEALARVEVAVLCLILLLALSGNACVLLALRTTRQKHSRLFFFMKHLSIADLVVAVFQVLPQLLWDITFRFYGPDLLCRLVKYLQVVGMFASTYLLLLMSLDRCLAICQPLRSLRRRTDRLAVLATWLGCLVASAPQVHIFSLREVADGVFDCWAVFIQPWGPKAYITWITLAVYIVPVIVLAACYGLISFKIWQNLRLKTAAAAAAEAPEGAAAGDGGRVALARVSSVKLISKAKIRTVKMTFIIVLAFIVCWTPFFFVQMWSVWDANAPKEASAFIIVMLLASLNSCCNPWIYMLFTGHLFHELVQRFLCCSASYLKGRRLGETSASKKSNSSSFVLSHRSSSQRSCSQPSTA
Method in brief: (§2)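 Stably transfected CHO lines, one human receptor each, grown in F-12K with 10% FBS, geneticin 200 µg/mL, 37 °C, 10% CO2. Plated 50,000 cells/well for 24 h, then loaded 60 min with 2 µM Fluo-4-AM. Compound dilution series added on FLIPR and calcium signal recorded 5 min for agonist activity. Each compound tested at least 3 times in duplicate.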

Vasopressin V1a receptor [2] = target: T2, Vasopressin V1a receptor (Homo sapiens, UniProt P37288); experiment: Displacement of [3H]AVP from human liver vasopressin V1a receptor expressed in HEK293 cell membrane after 1 hr by scintillation counting method; type: cell membranes
T2 sequence (P37288 whole entry): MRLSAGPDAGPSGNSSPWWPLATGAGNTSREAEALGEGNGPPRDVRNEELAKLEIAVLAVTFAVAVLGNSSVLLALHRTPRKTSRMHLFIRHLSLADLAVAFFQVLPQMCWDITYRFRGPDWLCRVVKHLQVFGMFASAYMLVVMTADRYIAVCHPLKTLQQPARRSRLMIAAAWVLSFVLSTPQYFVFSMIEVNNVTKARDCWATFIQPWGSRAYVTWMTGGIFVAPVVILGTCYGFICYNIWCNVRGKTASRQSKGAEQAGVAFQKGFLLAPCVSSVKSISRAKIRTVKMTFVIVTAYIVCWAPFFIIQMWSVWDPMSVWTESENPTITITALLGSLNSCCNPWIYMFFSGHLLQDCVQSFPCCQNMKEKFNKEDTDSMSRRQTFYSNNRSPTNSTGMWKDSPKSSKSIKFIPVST
Method in brief: (§3)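 Membranes from transiently transfected HEK293 cells. Receptors were cloned from human liver (V1a) or kidney (V2) RNA. SPA assay with yttrium silicate beads in 50 mM Tris, 120 mM NaCl, 5 mM KCl, 2 mM CaCl2, 10 mM MgCl2. 4 nM [3H]AVP added, compound in 2% DMSO, 1 h at room temperature. Ki by Cheng-Prusoff. Three experiments in duplicate.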

Vasopressin V1a receptor [3] = target: T2, Vasopressin V1a receptor; experiment: Agonist activity at human liver vasopressin V1a receptor expressed in CHO cells assessed as increase in intracellular calcium flux measured for 5 mins by Fluo-4-AM dye based FLIPR assay; type: functional, cell-based; method in brief: as §2
Oxytocin receptor [4] = target: T3, Oxytocin receptor (Homo sapiens, UniProt P30559); experiment: Displacement of [3H]OT from human mammary gland oxytocin receptor expressed in HEK293 cell membrane after 1 hr by scintillation counting method; type: cell membranes
T3 sequence (P30559 whole entry): T1 sequence (whole entry)
Method in brief: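 Membranes from a stable HEK clone expressing human OTR cloned from mammary gland RNA. Filtration binding with 1 nM final [3H]OT in 50 mM Tris, 5 mM MgCl2, 0.1% BSA, pH 7.4, for 1 h at room temperature. GF/C filters, washed 5 times ice-cold. Ki by Cheng-Prusoff. Three experiments in duplicate.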

Vasopressin V1b receptor [5] = target: T4, Vasopressin V1b receptor (Homo sapiens, UniProt P47901); experiment: Antagonist activity at human vasopressin V1b receptor expressed in CHO cells assessed as inhibition of agonist-induced intracellular calcium flux preincubated for 20 mins followed by AVP addition measured for 5 mins by Fluo-4-AM dye based FLIPR assay; type: functional, cell-based
T4 sequence (P47901 whole entry): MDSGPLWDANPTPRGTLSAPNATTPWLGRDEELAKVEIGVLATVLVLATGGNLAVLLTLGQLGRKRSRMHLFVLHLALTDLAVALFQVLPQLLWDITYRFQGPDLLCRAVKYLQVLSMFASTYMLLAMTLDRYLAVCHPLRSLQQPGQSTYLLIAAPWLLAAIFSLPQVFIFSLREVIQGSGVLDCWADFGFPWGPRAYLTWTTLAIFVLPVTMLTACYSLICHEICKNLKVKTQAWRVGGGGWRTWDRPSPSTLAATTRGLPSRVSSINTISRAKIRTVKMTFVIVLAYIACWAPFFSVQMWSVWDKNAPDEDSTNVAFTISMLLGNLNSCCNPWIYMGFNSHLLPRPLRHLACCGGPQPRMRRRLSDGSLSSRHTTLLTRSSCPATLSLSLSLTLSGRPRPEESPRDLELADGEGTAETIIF
Method in brief: (§4)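 CHO cells stably expressing the relevant human receptor, plated 24 h, loaded 60 min with 2 µM Fluo-4-AM and read on FLIPR. […] IC50 came from a variable-slope single-site competition fit of normalized fluorescence. At least 3 runs in duplicate.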

Oxytocin receptor [6] = target: T3, Oxytocin receptor; experiment: Antagonist activity at human mammary gland oxytocin receptor expressed in CHO cells assessed as inhibition of agonist-induced intracellular calcium flux preincubated for 20 mins followed by oxytocin addition measured for 5 mins by Fluo-4-AM dye based FLIPR assay; type: functional, cell-based; conditions: for IC50: cho; method in brief: as §4
Vasopressin V1b receptor [7] = target: T4, Vasopressin V1b receptor; experiment: Displacement of [3H]AVP from human vasopressin V1b receptor expressed in HEK293 cell membrane after 1 hr by scintillation counting method; type: cell membranes
Vasopressin V1a receptor [8] = target: T2, Vasopressin V1a receptor; experiment: Antagonist activity at human liver vasopressin V1a receptor expressed in CHO cells assessed as inhibition of agonist-induced intracellular calcium flux preincubated for 20 mins followed by AVP addition measured for 5 mins by Fluo-4-AM dye based FLIPR assay; type: functional, cell-based; method in brief: as §4
Vasopressin V1b receptor [9] = target: T4, Vasopressin V1b receptor; experiment: Agonist activity at human vasopressin V1b receptor expressed in CHO cells assessed as increase in intracellular calcium flux measured for 5 mins by Fluo-4-AM dye based FLIPR assay; type: functional, cell-based
[10] = Thermal stability of the compound at 50 degC at 0.5 mg/ml after 10 days by LC-MS analysis; type: physicochemical; conditions: 240 h
Method in brief: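 Peptides dissolved in water at 0.5 mg/mL and held at 50 °C. After 10 days, aliquots were analysed by direct-injection LC-MS. Remaining peptide was expressed as a percentage of the corresponding peak before heating.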

Oxytocin receptor [11] = target: T3, Oxytocin receptor; experiment: as §1; type: functional, cell-based; method in brief: as §2
[12] = Half life in Sherman rat plasma; type: ADME, cell-free
Homo sapiens [13] = species on record: Homo sapiens; experiment: Selectivity index, ratio of IC50 for human liver vasopressin V1a receptor to IC50 for human mammary gland oxytocin receptor
Homo sapiens [14] = species on record: Homo sapiens; experiment: Selectivity index, ratio of Ki for human mammary gland oxytocin receptor to Ki for human liver vasopressin V1a receptor
Method in brief: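 Ratio of binding Ki from the radioligand displacement assays, calculated as the OTR binding value divided by the V1a value.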

Vasopressin V2 receptor [15] = target: T5, Vasopressin V2 receptor (Homo sapiens, UniProt P30518); experiment: Displacement of [3H]AVP from human kidney vasopressin V2 receptor expressed in HEK293 cell membrane after 1 hr by scintillation counting method; type: cell membranes; method in brief: as §3
T5 sequence (P30518 whole entry): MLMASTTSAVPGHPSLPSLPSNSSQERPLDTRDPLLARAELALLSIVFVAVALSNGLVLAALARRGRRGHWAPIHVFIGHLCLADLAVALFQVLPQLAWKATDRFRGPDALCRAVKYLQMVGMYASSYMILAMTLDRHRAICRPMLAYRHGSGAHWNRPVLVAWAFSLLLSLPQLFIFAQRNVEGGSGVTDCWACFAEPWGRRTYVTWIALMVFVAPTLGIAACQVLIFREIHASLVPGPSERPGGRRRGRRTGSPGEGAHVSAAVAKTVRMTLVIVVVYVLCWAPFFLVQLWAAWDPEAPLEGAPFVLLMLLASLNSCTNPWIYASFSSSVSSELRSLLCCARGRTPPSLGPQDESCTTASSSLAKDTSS

Homo sapiens [16] = species on record: Homo sapiens; experiment: Selectivity index, ratio of IC50 for human mammary gland oxytocin receptor to IC50 for human liver vasopressin V1a receptor
Vasopressin V2 receptor [17] = target: T5, Vasopressin V2 receptor; experiment: Agonist activity at human kidney vasopressin V2 receptor expressed in CHO cells assessed as increase in intracellular calcium flux measured for 5 mins by Fluo-4-AM dye based FLIPR assay; type: functional, cell-based; method in brief: as §2
Homo sapiens [18] = species on record: Homo sapiens; experiment: Selectivity index, ratio of Ki for human liver vasopressin V1a receptor to Ki for human mammary gland oxytocin receptor
Method in brief: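 Ratio of binding Ki from the radioligand displacement assays, calculated as the strongest AVP receptor subtype binding value divided by the OTR value.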

Vasopressin V2 receptor [19] = target: T5, Vasopressin V2 receptor; experiment: Antagonist activity at human kidney vasopressin V2 receptor expressed in CHO cells assessed as inhibition of agonist-induced intracellular calcium flux preincubated for 20 mins followed by AVP addition measured for 5 mins by Fluo-4-AM dye based FLIPR assay; type: functional, cell-based
Method in brief: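 CHO cells stably expressing the relevant human receptor, plated 24 h, loaded 60 min with 2 µM Fluo-4-AM and read on FLIPR. IC50 came from a variable-slope single-site competition fit of normalized fluorescence. At least 3 runs in duplicate.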

For `CC[C@H](C)[C@@H]1NC(=O)[C@H](Cc2ccc(OC)cc2)NC(=O)CCCSC[C@@H](C(=O)N2CCC[C@H]2C(=O)N[C@@H](CC(C)C)C(=O)NCC(N)=O)NC(=O)[C@H](CC(N)=O)NC(=O)[C@H](CCC(N)=O)NC1=O` (Y(Me)IQNCPLG-NH2; linker N-5 via X1), which %max [1] is on record?
Its %max is 45%.

What does the source list for `CC[C@H](C)[C@@H]1NC(=O)[C@H](Cc2ccc(O)cc2)NC(=O)CCSCc2ccccc2CSC[C@@H](C(=O)N2CCC[C@H]2C(=O)N[C@@H](CC(C)C)C(=O)NCC(N)=O)NC(=O)[C@H](CC(N)=O)NC(=O)[C@H](CCC(N)=O)NC1=O`?
pKi (Vasopressin V1a receptor [2]): 7.16; pEC50 (Vasopressin V1a receptor [3]): < 4.70; pKi (Oxytocin receptor [4]): 6.66; IC50 (Vasopressin V1b receptor [5]): Not Active; IC50 (Oxytocin receptor [6]): Not Active; pKi (Vasopressin V1b receptor [7]): < 5.22; pIC50 (Vasopressin V1a receptor [8]): 7.46; pEC50 (Vasopressin V1b receptor [9]): 5.08

With `CC[C@H](C)[C@@H]1NC(=O)[C@H](Cc2ccc(O)cc2)NC(=O)CCSCc2cccc(c2)CSC[C@@H](C(=O)N2CCC[C@H]2C(=O)N[C@@H](CC(C)C)C(=O)NCC(N)=O)NC(=O)[C@H](CC(N)=O)NC(=O)[C@H](CCC(N)=O)NC1=O` as the compound, how does the pKi (Vasopressin V1a receptor [2]) read?
The pKi was 5.77.

And the pEC50 (Vasopressin V1a receptor [3])?
The pEC50 was < 4.70.

And the pKi (Oxytocin receptor [4])?
The pKi was 7.30.

What about the Stability [10] of the same compound?
Its Stability is “Stable”.

What about the %max [1] of the same compound?
The %max was 75%.

And the pEC50 (Oxytocin receptor [11])?
The pEC50 was 7.47.

And the IC50 (Vasopressin V1b receptor [5])?
The IC50 was “Not Active”.

And the IC50 (Oxytocin receptor [6])?
The IC50 was “Not Active”.

What about the pKi (Vasopressin V1b receptor [7]) of the same compound?
Its pKi is < 5.22.

What about the pIC50 (Vasopressin V1a receptor [8]) of the same compound?
Its pIC50 is 5.36.

What about the pEC50 (Vasopressin V1b receptor [9]) of the same compound?
Its pEC50 is 5.53.

With `CC[C@H](C)[C@@H]1NC(=O)[C@H](Cc2ccc(O)cc2)NC(=O)[C@@H](N)CSSC[C@@H](C(=O)N2CCC[C@H]2C(=O)N[C@@H](CC(C)C)C(=O)NCC(N)=O)NC(=O)[C@H](CC(N)=O)NC(=O)[C@H](CCC(N)=O)NC1=O` [OXYTOCIN] as the compound, how does the half-life [12] read?
Its half-life is 3 min.

With `CC[C@H](C)[C@@H]1NC(=O)[C@H](Cc2ccc(O)cc2)NC(=O)CCSCc2ccccc2CSC[C@@H](C(=O)N2CCC[C@H]2C(=O)N[C@@H](CCCNC(=N)N)C(=O)NCC(N)=O)NC(=O)[C@H](CC(N)=O)NC(=O)[C@H](CCC(N)=O)NC1=O` ([Mpa]YIQNCPRG-NH2; linker 1-6 via oXylylene) as the compound, how does the pKi (Vasopressin V1a receptor [2]) read?
Its pKi is 7.52.

What about the pEC50 (Vasopressin V1a receptor [3]) of the same compound?
Its pEC50 is < 4.70.

And the pKi (Oxytocin receptor [4])?
The pKi was 6.78.

What about the Ratio IC50 (Homo sapiens [13]) of the same compound?
The Ratio IC50 was 0.008.

And the Ratio Ki (Homo sapiens [14])?
Its Ratio Ki is 5.5.

And the pKi (Vasopressin V2 receptor [15])?
Its pKi is < 5.22.

What about the pEC50 (Oxytocin receptor [11]) of the same compound?
Its pEC50 is < 5.00.

And the Ratio IC50 (Homo sapiens [16])?
Its Ratio IC50 is 123.

What about the pEC50 (Vasopressin V2 receptor [17]) of the same compound?
Its pEC50 is 4.72.

And the Ratio Ki (Homo sapiens [18])?
Its Ratio Ki is 0.2.

And the IC50 (Vasopressin V2 receptor [19])?
The IC50 was “Not Active”.

What about the IC50 (Vasopressin V1b receptor [5]) of the same compound?
The IC50 was “Not Active”.

And the pIC50 (Oxytocin receptor [6]; read-out: IC50)?
The pIC50 was 5.76.

And the pKi (Vasopressin V1b receptor [7])?
Its pKi is < 5.22.

And the pIC50 (Vasopressin V1a receptor [8])?
The pIC50 was 7.85.

And the pEC50 (Vasopressin V1b receptor [9])?
The pEC50 was 5.03.
